Measured values as given in ChEMBL document CHEMBL1124891, “Azulene derivatives: new non-prostanoid thromboxane A2 receptor antagonists” (J Med Chem, 1990).
pIC50: −log10 of the molar value.

Experiments:
Type in all cases: functional
[1] = Selectivity index is the […] between the IC50 values in the aggregation and contraction assays
In short: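 Index for τ-receptor computed as […] between IC50 in rabbit PRP aggregation (2.5×10^-6 M U-46619) and IC50 for relaxing rabbit aorta contracted by 3×10^-8 M U-46619.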

[2] = species: Oryctolagus cuniculus; experiment: Tested for the concentration that cause 50% inhibition of the maximum aggregation with rabbit platelet-rich plasma induced by 2.5 x 10 E -6 M of U-46619
In short: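 Rabbit blood drawn from carotid artery into 3.18% trisodium citrate (1/10 volume). PRP from 300 g spin for 15 min; PPP from 1000g spin for 20 min, used as 100% transmission reference. PRP warmed 2 min at 37 °C, compound or vehicle added, 2 min later 2.5×10^-6 M U-46619. Turbidimetric (Born) aggregometry; IC50 as 50% inhibition of maximum aggregation.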

[3] = species: Oryctolagus cuniculus; experiment: Tested for the concentration that causes 50% relaxation when contraction in rabbit aorta was induced by 3 x 10 E -8 M of U-46619.
In short: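 Rabbit thoracic aorta strips held at 37 °C in oxygenated (95% O2/5% CO2) bicarbonate salt solution with dextrose, resting tension 1.5 g, equilibrated 1 h. Isometric tension recorded via force transducer. Once contraction to 3×10^-8 M U-46619 plateaued, compound added cumulatively. Concentration giving 50% relaxation of maximal U-46619-induced tension change obtained by regression of concentration–relaxation curve.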

Structure (SMILES)	pIC50 [2]	pIC50 [3]	Selectivity index [1]
CC(C)c1ccc2c(CCCNS(=O)(=O)c3ccccc3)cc(C(=O)O)c-2cc1	< 4.00	4.85	> 7
CC(C)c1ccc2c(CCNS(=O)(=O)c3ccccc3)cc(C(=O)O)c-2cc1	< 4.00	4.85	> 7
CC(C)c1ccc2c(CCCCNS(=O)(=O)c3ccccc3)cc(C(=O)O)c-2cc1	< 4.00	5.80	> 63
COc1ccc(S(=O)(=O)NCCCCc2cc(C(=O)O)c3ccc(C(C)C)ccc2-3)cc1	< 4.00	6.37	> 233
CC(C)c1ccc2c(CCCCNS(=O)(=O)c3ccccc3)cc(CC(=O)O)c-2cc1	< 4.00	5.52	> 33

Second part, led by results:

pIC50 [2]	pIC50 [3]	Structure (SMILES)	Selectivity index [1]
< 4.00	4.80	CC(C)c1ccc2c(/C=C/C(=O)O)cc(CCCCNS(=O)(=O)c3ccccc3)c-2cc1	> 6
< 4.00	5.96	CC(C)c1ccc2c(CCCCNS(=O)(=O)c3ccccc3)cc(S(=O)(=O)O)c-2cc1	> 91
< 4.00	5.47	CC(C)c1ccc2c(CCCCCNS(=O)(=O)c3ccccc3)cc(C(=O)O)c-2cc1	> 29
< 4.00	6.82	CC(C)c1ccc2c(CCCCNS(=O)(=O)c3ccc(Cl)cc3)cc(C(=O)O)c-2cc1	> 667
5.15	5.89	O=C(O)COc1ccc(CCNS(=O)(=O)c2ccccc2)cc1 [SULOTROBAN]	5
5.06	7.64	CC(C)c1ccc2c(CCCCNS(=O)(=O)c3ccc(Cl)cc3)cc(S(=O)(=O)O)c-2cc1	378
4.19	7.01	COc1ccc(S(=O)(=O)NCCCCc2cc(S(=O)(=O)O)c3ccc(C(C)C)ccc2-3)cc1	660
